These results are taken from publication PMC7337098 (Cell reports, 2020).

The EC50 is the concentration at which the effect is half-maximal. Usually Hill coefficient stands for the slope factor of the fitted curve.

Counter-ions that a name gives are not always drawn. Like-named read-outs stand apart in the source and are kept apart here.

For assay [1], the system named is P2X3R and P2X2R. Nature of the assay: Calcium FLIPR assay, HEK cells stably expressing both P2X3R and P2X2R. Particulars: read-out: α,β-MeATP EC50, HEK cell lines stably expressing both P2X3R and P2X2R. It is filed as cell-based, human.
Assay [2] concerns the target T1, P2X4R (Homo sapiens, UniProt Q99571).
T1 sequence (Q99571 1-388): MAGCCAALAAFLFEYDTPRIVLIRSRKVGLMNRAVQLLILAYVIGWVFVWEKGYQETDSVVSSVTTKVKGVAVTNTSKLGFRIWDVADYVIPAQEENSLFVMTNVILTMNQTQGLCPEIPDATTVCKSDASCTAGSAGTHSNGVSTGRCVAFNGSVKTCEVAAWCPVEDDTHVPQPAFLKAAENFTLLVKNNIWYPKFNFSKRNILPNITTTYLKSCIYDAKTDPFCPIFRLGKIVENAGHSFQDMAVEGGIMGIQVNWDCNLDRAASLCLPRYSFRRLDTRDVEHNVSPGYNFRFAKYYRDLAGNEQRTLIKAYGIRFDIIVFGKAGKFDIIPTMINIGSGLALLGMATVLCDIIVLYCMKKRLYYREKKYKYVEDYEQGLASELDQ
It is filed as cell-based. Particulars: P2X4R alone; 10 μM ivermectin pre-applied 10 s; ATP 1.3 μM; n = 7. In a few lines:
(§1)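 Xenopus oocytes (surgically harvested, collagenase-treated) co-injected with 25 pg P2X4R cRNA plus 2 ng TMEM163 cRNA, or 2 ng Neto2 cRNA as the control. TEVC at Vh −30 mV, room temperature, in 90 mM NaCl, 1 mM KCl, 2 mM CaCl2, 10 mM HEPES pH 7.4. […] Mean ± SEM; Student's t test.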

The target in assay [3] is T2, P2X4R with TMEM163 (Homo sapiens, UniProt Q99571).
T2 sequence (Q99571 1-388): T1 sequence (Q99571 1-388)
It is filed as cell-based. The settings on record: 10 μM ivermectin pre-applied 10 s, ATP 1.3 μM, n = 7. A digest of the protocol: as §1

The target of assay [4] is T3, P2X3R (Homo sapiens, UniProt P56373).
T3 sequence (P56373 1-397): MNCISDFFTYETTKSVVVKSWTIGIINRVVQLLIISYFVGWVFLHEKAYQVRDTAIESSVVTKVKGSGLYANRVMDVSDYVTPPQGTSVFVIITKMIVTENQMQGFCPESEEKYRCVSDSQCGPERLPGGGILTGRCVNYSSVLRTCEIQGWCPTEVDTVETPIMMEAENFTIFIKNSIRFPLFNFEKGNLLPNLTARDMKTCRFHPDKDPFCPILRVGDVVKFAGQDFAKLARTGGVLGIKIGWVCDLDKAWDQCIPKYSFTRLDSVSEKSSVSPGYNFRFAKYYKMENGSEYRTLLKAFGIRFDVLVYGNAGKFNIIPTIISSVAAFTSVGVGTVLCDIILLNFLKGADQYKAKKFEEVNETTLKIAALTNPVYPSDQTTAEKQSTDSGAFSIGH
Kind of assay: Calcium FLIPR ATP dose response, P2X3R-stable HEK cells transfected with pcDNA3. It is filed as cell-based.

For assay [5], the target named is T4, P2X3R with TMEM163 (Homo sapiens, UniProt P56373).
T4 sequence (P56373 1-397): T3 sequence (P56373 1-397)
T4 sequence (Q8TC26 1-289 partner): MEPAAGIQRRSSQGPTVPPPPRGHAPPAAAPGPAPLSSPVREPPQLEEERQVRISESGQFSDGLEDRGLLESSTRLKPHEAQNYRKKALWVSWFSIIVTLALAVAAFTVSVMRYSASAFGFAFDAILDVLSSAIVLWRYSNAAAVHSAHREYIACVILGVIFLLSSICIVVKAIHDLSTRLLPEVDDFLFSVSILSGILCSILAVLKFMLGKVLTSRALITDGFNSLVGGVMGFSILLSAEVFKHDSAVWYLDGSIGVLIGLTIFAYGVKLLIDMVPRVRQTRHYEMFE
Nature of the assay: Calcium FLIPR ATP dose response, P2X3R-stable HEK cells transfected with TMEM163. It is filed as cell-based.

For assay [6], the target named is T3, P2X3R. It is filed as cell-based.
The target of assay [7] is T4, P2X3R with TMEM163. Format: cell-based.
The target in assay [8] is T3, P2X3R. It is filed as cell-based. Particulars: 100 μM ATP, outside-out patch.
Assay [9] deals with T4, P2X3R with TMEM163. It is filed as cell-based. The settings on record: 100 μM ATP, outside-out patch.
Assay [10] concerns P2XRs in DRG neurons. Kind of assay: Whole-cell recording of ATP-evoked currents, primary DRG neurons from WT mice. The settings on record: Mus musculus, DRG neuron, read-out: ATP EC50. It is filed as cell-based.
Assay [11] has as its system P2XRs in TMEM163 KO DRG neurons. It is filed as cell-based. The settings on record: Mus musculus, DRG neuron, read-out: ATP EC50.
The subject of assay [12] is WT mice. Nature of the assay: ATP-evoked freezing behavior after hind paw injection. Format: in vivo, mouse. The settings on record: 3 μmol ATP into hind paw, 4 min after injection, saline 6.7 ± 3.2 s.
Assay [13] concerns endogenous P2 receptors in HEK cells. Kind of assay: Calcium FLIPR response of HEK cells. It is filed as cell-based, human. Particulars: untransfected (Mock) HEK cells.
Assay [14] relates to P2XR in cerebellar granule cells. Format: cell-based, mouse. Particulars: TNP-ATP 10 μM co-applied with ATP; untreated 23.55 ± 6.96 pA; n = 3.

Turning to `Nc1ncnc2c1ncn2[C@@H]1O[C@H](COP(=O)(O)CP(=O)(O)OP(=O)(O)O)[C@@H](O)[C@H]1O` [α,β-MeATP, α, β-Methyleneadenosine 5′-triphosphate lithium salt], in assay [1], the EC50 is 656 ± 88.7 nM.

With ivermectin, the “potentiation of ATP-evoked currents (ratio with and without ivermectin)” value in [2] came out at 3.7 ± 0.5 times; in [3] it was 1.9 ± 0.2 times.

Consider `Nc1ncnc2c1ncn2[C@@H]1O[C@H](COP(=O)([O-])OP(=O)([O-])OP(=O)([O-])[O-])[C@@H](O)[C@H]1O.[Mg+2].[Mg+2]` [ATP, Adenosine 5′-triphosphate magnesium salt], for which the Hill coefficient in assay [4] came to 0.99 ± 0.03; in [5] (P2X3R with TMEM163, ATP calcium FLIPR dose response), 0.73 ± 0.04; in assay [6] (P2X3R, ATP TEVC dose response), 1.04 ± 0.14; in assay [7] (P2X3R with TMEM163, ATP TEVC dose response), 0.98 ± 0.15. For the same molecule, the EC50 was 1270 ± 110 nM in assay [5]; 1300 ± 230 nM in assay [6]; 261 ± 27.2 nM in assay [7] (ATP EC50, 25 pg P2X3R with 2 ng TMEM163, TEVC, 20-min interval); 5920 ± 1170 nM in assay [10]; 31000 ± 15100 nM in [11]. Moreover, the “mean rise time of ATP-evoked currents” value in [8] worked out at 0.43 ± 0.042 ms; in assay [9], 0.50 ± 0.061 ms. For the same molecule, in [12], the “mean cumulative duration of freezing behaviors” value is 74 ± 7.1 s. Moreover, the “ATP concentrations at which HEK cells (Mock) responded” value in [13] is “above 1 μM”.

In assay [14], `Nc1ncnc2c1ncn2[C@@H]1O[C@H](COP(=O)(O)OP(=O)(O)OP(=O)(O)O)[C@H]2OC3(O[C@H]21)C([N+](=O)[O-])=CC(=[N+]([O-])[O-])C=C3[N+](=O)[O-]` (some centres unmarked) [TNP-ATP, TNP-ATP triethylammonium salt] showed an ATP-evoked current of 0.53 ± 0.25 pA.
